Test results: ChEMBL document CHEMBL1770134, “Synthesis and in vitro activity of novel 1,2,4-triazolo[4,3-a]pyrimidine oxazolidinone antibacterial agents” (Bioorg Med Chem Lett, 2011)
≈ marks a conversion by molar mass, not a printed value.

What follows are compounds tested on Staphylococcus epidermidis (assay: Antibacterial activity Staphylococcus epidermidis ATCC 12228).
Type: functional

SMILES | MIC [µg/mL]
O=C(NC[C@H]1CN(c2ccc(-c3nnc4ncccn34)cc2)C(=O)O1)c1ccccc1 | > 16
CCC(=S)NC[C@H]1CN(c2ccc(-c3nnc4ncccn34)cc2)C(=O)O1 | 2 (≈ 5.23 µM)
COC(=O)NC[C@H]1CN(c2ccc(-c3nnc4ncccn34)cc2)C(=O)O1 | 16 (≈ 43.4 µM)
CCOC(=O)NC[C@H]1CN(c2ccc(-c3nnc4ncccn34)cc2)C(=O)O1 | > 16
O=C(NC[C@H]1CN(c2ccc(-c3nnc4ncccn34)cc2)C(=O)O1)Oc1ccccc1 | > 16
CC(C)NC(=O)NC[C@H]1CN(c2ccc(-c3nnc4ncccn34)cc2)C(=O)O1 | > 16
CC(C)(C)NC(=O)NC[C@H]1CN(c2ccc(-c3nnc4ncccn34)cc2)C(=O)O1 | > 16
CCCCNC(=O)NC[C@H]1CN(c2ccc(-c3nnc4ncccn34)cc2)C(=O)O1 | > 16
CC(C)NC(=S)NC[C@H]1CN(c2ccc(-c3nnc4ncccn34)cc2)C(=O)O1 | 16 (≈ 38.9 µM)
CCCCNC(=S)NC[C@H]1CN(c2ccc(-c3nnc4ncccn34)cc2)C(=O)O1 | 8 (≈ 18.8 µM)
COCCNC(=S)NC[C@H]1CN(c2ccc(-c3nnc4ncccn34)cc2)C(=O)O1 | 8 (≈ 18.7 µM)
CC(=O)NC[C@H]1CN(c2ccc(N3CCOCC3)c(F)c2)C(=O)O1 [LINEZOLID] | 1 (≈ 2.96 µM)

What follows are compounds tested on Staphylococcus aureus (assay: Antibacterial activity against Staphylococcus aureus ATCC 25923).
Type: functional

SMILES | MIC [µg/mL]
O=C(NC[C@H]1CN(c2ccc(-c3nnc4ncccn34)cc2)C(=O)O1)c1ccccc1 | > 16
CCC(=S)NC[C@H]1CN(c2ccc(-c3nnc4ncccn34)cc2)C(=O)O1 | 4 (≈ 10.5 µM)
COC(=O)NC[C@H]1CN(c2ccc(-c3nnc4ncccn34)cc2)C(=O)O1 | 16 (≈ 43.4 µM)
CCOC(=O)NC[C@H]1CN(c2ccc(-c3nnc4ncccn34)cc2)C(=O)O1 | 16 (≈ 41.8 µM)
O=C(NC[C@H]1CN(c2ccc(-c3nnc4ncccn34)cc2)C(=O)O1)Oc1ccccc1 | > 16
CC(C)NC(=O)NC[C@H]1CN(c2ccc(-c3nnc4ncccn34)cc2)C(=O)O1 | > 16
CC(C)(C)NC(=O)NC[C@H]1CN(c2ccc(-c3nnc4ncccn34)cc2)C(=O)O1 | > 16
CCCCNC(=O)NC[C@H]1CN(c2ccc(-c3nnc4ncccn34)cc2)C(=O)O1 | > 16
CC(C)NC(=S)NC[C@H]1CN(c2ccc(-c3nnc4ncccn34)cc2)C(=O)O1 | 16 (≈ 38.9 µM)
CCCCNC(=S)NC[C@H]1CN(c2ccc(-c3nnc4ncccn34)cc2)C(=O)O1 | 16 (≈ 37.6 µM)
COCCNC(=S)NC[C@H]1CN(c2ccc(-c3nnc4ncccn34)cc2)C(=O)O1 | > 16

These compounds were tested on Enterococcus faecalis (assay: Antibacterial activity against Enterococcus faecalis ATCC 29212).
Type: functional

SMILES | MIC [µg/mL]
O=C(NC[C@H]1CN(c2ccc(-c3nnc4ncccn34)cc2)C(=O)O1)c1ccccc1 | > 16
CCC(=S)NC[C@H]1CN(c2ccc(-c3nnc4ncccn34)cc2)C(=O)O1 | 4 (≈ 10.5 µM)
COC(=O)NC[C@H]1CN(c2ccc(-c3nnc4ncccn34)cc2)C(=O)O1 | > 16
CCOC(=O)NC[C@H]1CN(c2ccc(-c3nnc4ncccn34)cc2)C(=O)O1 | > 16
O=C(NC[C@H]1CN(c2ccc(-c3nnc4ncccn34)cc2)C(=O)O1)Oc1ccccc1 | > 16
CC(C)NC(=O)NC[C@H]1CN(c2ccc(-c3nnc4ncccn34)cc2)C(=O)O1 | > 16
CC(C)(C)NC(=O)NC[C@H]1CN(c2ccc(-c3nnc4ncccn34)cc2)C(=O)O1 | > 16
CCCCNC(=O)NC[C@H]1CN(c2ccc(-c3nnc4ncccn34)cc2)C(=O)O1 | > 16
CC(C)NC(=S)NC[C@H]1CN(c2ccc(-c3nnc4ncccn34)cc2)C(=O)O1 | > 16
CCCCNC(=S)NC[C@H]1CN(c2ccc(-c3nnc4ncccn34)cc2)C(=O)O1 | 16 (≈ 37.6 µM)
COCCNC(=S)NC[C@H]1CN(c2ccc(-c3nnc4ncccn34)cc2)C(=O)O1 | > 16

Each compound was assayed on Escherichia coli (assay: Antibacterial activity against Escherichia coli ATCC 25922).
Type: functional

SMILES | MIC [µg/mL]
O=C(NC[C@H]1CN(c2ccc(-c3nnc4ncccn34)cc2)C(=O)O1)c1ccccc1 | > 16
CCC(=S)NC[C@H]1CN(c2ccc(-c3nnc4ncccn34)cc2)C(=O)O1 | > 16
COC(=O)NC[C@H]1CN(c2ccc(-c3nnc4ncccn34)cc2)C(=O)O1 | > 16
CCOC(=O)NC[C@H]1CN(c2ccc(-c3nnc4ncccn34)cc2)C(=O)O1 | > 16
O=C(NC[C@H]1CN(c2ccc(-c3nnc4ncccn34)cc2)C(=O)O1)Oc1ccccc1 | > 16
CC(C)NC(=O)NC[C@H]1CN(c2ccc(-c3nnc4ncccn34)cc2)C(=O)O1 | > 16
CC(C)(C)NC(=O)NC[C@H]1CN(c2ccc(-c3nnc4ncccn34)cc2)C(=O)O1 | > 16
CCCCNC(=O)NC[C@H]1CN(c2ccc(-c3nnc4ncccn34)cc2)C(=O)O1 | > 16
CC(C)NC(=S)NC[C@H]1CN(c2ccc(-c3nnc4ncccn34)cc2)C(=O)O1 | > 16
CCCCNC(=S)NC[C@H]1CN(c2ccc(-c3nnc4ncccn34)cc2)C(=O)O1 | > 16
COCCNC(=S)NC[C@H]1CN(c2ccc(-c3nnc4ncccn34)cc2)C(=O)O1 | > 16
CC(=O)NC[C@H]1CN(c2ccc(N3CCOCC3)c(F)c2)C(=O)O1 [LINEZOLID] | > 16

What follows are compounds tested on Staphylococcus aureus (assay: Antibacterial activity against methicillin-resistant Staphylococcus aureus ATCC 43300).
Type: functional
Summary of the method: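 MIC determined following CLSI guideline M07-A8 (2009) for dilution susceptibility testing of aerobically growing bacteria.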

SMILES | MIC [µg/mL]
O=C(NC[C@H]1CN(c2ccc(-c3nnc4ncccn34)cc2)C(=O)O1)c1ccccc1 | > 16
CCC(=S)NC[C@H]1CN(c2ccc(-c3nnc4ncccn34)cc2)C(=O)O1 | 2 (≈ 5.23 µM)
COC(=O)NC[C@H]1CN(c2ccc(-c3nnc4ncccn34)cc2)C(=O)O1 | 16 (≈ 43.4 µM)
CCOC(=O)NC[C@H]1CN(c2ccc(-c3nnc4ncccn34)cc2)C(=O)O1 | 16 (≈ 41.8 µM)
O=C(NC[C@H]1CN(c2ccc(-c3nnc4ncccn34)cc2)C(=O)O1)Oc1ccccc1 | > 16
CC(C)NC(=O)NC[C@H]1CN(c2ccc(-c3nnc4ncccn34)cc2)C(=O)O1 | > 16
CC(C)(C)NC(=O)NC[C@H]1CN(c2ccc(-c3nnc4ncccn34)cc2)C(=O)O1 | > 16
CCCCNC(=O)NC[C@H]1CN(c2ccc(-c3nnc4ncccn34)cc2)C(=O)O1 | > 16
CC(C)NC(=S)NC[C@H]1CN(c2ccc(-c3nnc4ncccn34)cc2)C(=O)O1 | 16 (≈ 38.9 µM)
CCCCNC(=S)NC[C@H]1CN(c2ccc(-c3nnc4ncccn34)cc2)C(=O)O1 | 8 (≈ 18.8 µM)
COCCNC(=S)NC[C@H]1CN(c2ccc(-c3nnc4ncccn34)cc2)C(=O)O1 | 16 (≈ 37.4 µM)
